Results on 1 compound are retold here after ChEMBL document CHEMBL2311435, “Development of 18F-labeled picolinamide probes for PET imaging of malignant melanoma” (J Med Chem, 2013).

The subject of data set [1] is Stomach. Description: Biodistribution in stomach of C57BL/6 mouse xenografted with mouse B16F10 cells at 3.7 MBq, iv after 1 hr by gamma-scintillation counting analysis. The format is ADME, organism-based, B16-F10. The conditions noted are these: in vivo. The procedure, abridged: (§1)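 1.0 × 10^6 B16F10 cells in PBS injected subcutaneously into the right shoulder of C57BL/6 mice, grown to 0.5 cm (~10 day). Tail-vein injection of about 3.7 MBq (100 μCi) 18F probe in PBS (0.1 M, pH 7.4). Killed at 1.0 or 2.0 h p.i. (n = 4 per group). Tissues excised, weighed and gamma-counted; uptake expressed as %ID/g, mean ± SD.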

The subject of another data set is Liver. Description: Biodistribution in liver of C57BL/6 mouse xenografted with mouse B16F10 cells at 3.7 MBq, iv after 1 hr by gamma-scintillation counting analysis. The format is ADME, organism-based, B16-F10. The conditions noted are these: in vivo. The procedure, abridged: as §1
In data set [2] the test system is Mus musculus. Put plainly: Biodistribution in lungs of C57BL/6 mouse xenografted with mouse B16F10 cells at 3.7 MBq, iv after 1 hr by gamma-scintillation counting analysis. The format is ADME, organism-based, Lung, B16-F10. The note with it: in vivo. The procedure, abridged: as §1
A further data set relates to Heart. Put plainly: Biodistribution in heart of C57BL/6 mouse xenografted with mouse B16F10 cells at 3.7 MBq, iv after 1 hr by gamma-scintillation counting analysis. The conditions noted are these: in vivo. The format is ADME, organism-based, B16-F10. The procedure, abridged:
as §1

Data set [3] can be described thus: Drug uptake in tumor of C57BL/6 mouse xenografted with mouse B16F10 cells at 3.7 MBq, iv after 5 mins by PET imaging analysis. The format is ADME, organism-based, Neoplasm, B16-F10. The conditions noted are these: in vivo. In a few lines:
(§2)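 Dynamic small-animal PET in B16F10 tumor-bearing mice (n = 4) after tail-vein injection of ~3.7 MBq (100 μCi). Scanning began ~2.0 min post-injection and ran 35 min (6×20 s, 8×60 s, 10×150 s; 24 frames). ROI counts converted to %ID/g assuming 1 g/ml tissue density. No attenuation correction.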

The nature of data set [4]: Drug uptake in tumor of C57BL/6 mouse xenografted with mouse B16F10 cells at 3.7 MBq, iv after 2 hrs by PET imaging analysis. The format is ADME, organism-based, Neoplasm, B16-F10. The note with it: in vivo. The procedure, abridged:
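Static small-animal PET at 0.5, 1 and 2 h after tail-vein injection of ~3.7 MBq (100 μCi) into B16F10-bearing C57BL/6 mice (n = 4 per probe). Isoflurane anesthesia, 5% induction and 2% maintenance in O2. Decay-corrected images. ROI-derived %ID/g assumes 1 g/ml density, without attenuation correction. Mean ± SD.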

Data set [5] can be described thus: Drug uptake in tumor of C57BL/6 mouse xenografted with mouse B16F10 cells at 3.7 MBq, iv after 35 mins by PET imaging analysis. The format is ADME, organism-based, Neoplasm, B16-F10. The conditions noted are these: in vivo. The procedure, abridged: as §2
For data set [6], the system named is Nucleic Acid. Put plainly: Ratio of drug uptake in tumor to lungs of C57BL/6 mouse xenografted with mouse B16F10 cells at 3.7 MBq, iv after 2 hrs by gamma-scintillation counting analysis. The format is ADME, organism-based, B16-F10. The conditions noted are these: in vivo. The procedure, abridged:
(§3)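 Same subcutaneous B16F10 model and tail-vein dose of about 3.7 MBq (100 μCi), n = 4 per group. Dissection at 1 or 2 h p.i. Gamma-counter %ID/g of tumor divided by that of blood, lung, liver or muscle, given as mean ± SD.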

Data set [7] has as its system Nucleic Acid. Put plainly: Ratio of drug uptake in tumor to blood of C57BL/6 mouse xenografted with mouse B16F10 cells at 3.7 MBq, iv after 1 hr by gamma-scintillation counting analysis. The format is ADME, organism-based, B16-F10. The conditions noted are these: tumour. In a few lines: as §3
A further data set has as its system Bone. Put plainly: Biodistribution in bone of C57BL/6 mouse xenografted with mouse B16F10 cells at 3.7 MBq, iv after 2 hrs by gamma-scintillation counting analysis. The format is ADME, organism-based, Bone element, B16-F10. The note with it: in vivo. In a few lines:
as §1

Another data set has as its system Muscle tissue. Put plainly: Biodistribution in muscle of C57BL/6 mouse xenografted with mouse B16F10 cells at 3.7 MBq, iv after 2 hrs by gamma-scintillation counting analysis. The note with it: in vivo. The format is ADME, organism-based, B16-F10. The procedure, abridged: as §1
The test system of data set [8] is Stomach. Description: Biodistribution in stomach of C57BL/6 mouse xenografted with mouse B16F10 cells at 3.7 MBq, iv after 2 hrs by gamma-scintillation counting analysis. The format is ADME, organism-based, B16-F10. The conditions noted are these: in vivo. In a few lines: as §1
A further data set concerns Pancreas. Description: Biodistribution in pancreas of C57BL/6 mouse xenografted with mouse B16F10 cells at 3.7 MBq, iv after 2 hrs by gamma-scintillation counting analysis. The format is ADME, organism-based, B16-F10. The note with it: in vivo. In a few lines:
as §1

The next data set relates to Spleen. Description: Biodistribution in spleen of C57BL/6 mouse xenografted with mouse B16F10 cells at 3.7 MBq, iv after 2 hrs by gamma-scintillation counting analysis. The conditions noted are these: in vivo. The format is ADME, organism-based, B16-F10. In a few lines: as §1
Data set [9] concerns Mus musculus. Description: Biodistribution in tumor of C57BL/6 mouse xenografted with mouse B16F10 cells at 3.7 MBq, iv after 2 hrs by gamma-scintillation counting analysis. The format is ADME, organism-based, Neoplasm, B16-F10. The conditions noted are these: in vivo. In a few lines: as §1

For the compound `CCN(CC)CCNC(=O)c1ccc([18F])cn1`, the Drug uptake with Stomach [1] is recorded as 4.26 % ID/g; in the data set on Liver, 4.71 % ID/g; in the data set on Mus musculus [2], 1.58 % ID/g; in the data set on Heart it was 1.17 % ID/g; in data set [3] it was 5.28 % ID/g; in [4] it was 16.87 % ID/g. Further, the Drug uptake in data set [5] was determined as 10.52 % ID/g; in the data set on Bone, 1.72 % ID/g; in the data set on Muscle tissue, 0.41 % ID/g; in the data set with Stomach [8] it was 1.47 % ID/g; in the data set with Pancreas it was 0.61 % ID/g; in the data set on Spleen, 1.13 % ID/g. This compound came in with a Drug uptake with Mus musculus [9] of 16.97 % ID/g. The Ratio in the data set with Nucleic Acid [6] stood at 24.92; in the data set with Nucleic Acid [7], 41.44.
